The source made the active and inactive calls. The rule behind the calls is not given here.
Experiments:
Punta Toro virus [1] = assay: Antiviral activity against 500 PFU Punta Toro virus Adames infected C57BL/6 mouse assessed as animals with detectable virus level in serum at 10 mg/kg, po twice daily administered 24 hrs post viral challenge measured on day 3 of viral infection; assay type: functional
Summary of the method: (§1)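 T-705 was suspended in 0.4% carboxymethylcellulose and given by oral gavage twice daily. Mice were infected subcutaneously with PTV. Five mice per group (10 placebo) were sacrificed on day 3 or 4. Liver homogenate or serum was serially diluted onto triplicate LLC-MK2 monolayers, and CPE was read at 6–8 days. The detection limit was 2.8 log10 CCID50 per 0.1 g liver or 0.1 ml serum.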

Punta Toro virus [2] = assay: Antiviral activity against 500 PFU Punta Toro virus Adames infected C57BL/6 mouse assessed as animals with detectable virus level in serum at 5 mg/kg, po twice daily administered 4 hrs before viral challenge measured on day 3 of viral infection; assay type: functional; summary of the method: as §1
Punta Toro virus [3] = assay: Antiviral activity against 500 PFU Punta Toro virus Adames infected C57BL/6 mouse assessed as mean serum ALT levels at 5 mg/kg, po twice daily administered 4 hrs before viral challenge measured on day 3 of viral infection; assay type: functional
Summary of the method: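 C57BL/6 mice received subcutaneous PTV, then oral gavage twice daily for 5–7 days. T-705 was given in 0.4% CMC and ribavirin in saline. Five mice per group (10 placebo) were killed on day 3 or 4, and serum was collected. ALT activity was measured by kinetic assay. Three sham-infected mice set baselines.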

Punta Toro virus [4] = assay: Antiviral activity against 500 PFU Punta Toro virus Adames infected C57BL/6 mouse assessed as protection against viral infection at 10 mg/kg, po twice daily for 5 to 7 days twice daily administered 4 hrs before viral challenge; assay type: functional
Summary of the method: (§2)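 PTV was inoculated subcutaneously into mice in groups of 15 (25–30 placebo). Dosing was by oral gavage twice daily for 5–7 days, with T-705 suspended in 0.4% CMC and ribavirin in saline. Remaining animals were observed 21–28 days for survival and day of death. Test doses had first been checked for tolerance in uninfected animals.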

Punta Toro virus [5] = assay: Antiviral activity against 5000 PFU Punta Toro virus Adames infected C57BL/6 mouse assessed as animals with detectable virus level in liver at 30 mg/kg, po twice daily administered 24 hrs post viral challenge measured on day 3 of viral infection; assay type: functional
Summary of the method: (§3)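 Mice were infected subcutaneously with PTV and dosed by oral gavage twice daily; 5 per group (10 placebo) were killed on day 3 or 4. Liver homogenate or serum was serially diluted onto triplicate LLC-MK2 monolayers, and CPE was read 6–8 days later. 50% endpoints gave log10 CCID50 per 0.1 g liver or 0.1 ml serum. Detection range was 2.8–9.5; undetectable samples were assigned <2.8.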

Punta Toro virus [6] = assay: Antiviral activity against 500 PFU Punta Toro virus Adames infected C57BL/6 mouse assessed as survival at 75 mg/kg, po twice daily for 5 days administered 4 hrs before viral challenge; assay type: functional, organism-based; set-up: dose 75 mg/kg; summary of the method: as §2
Punta Toro virus [7] = assay: Antiviral activity against 500 PFU Punta Toro virus Adames infected C57BL/6 mouse assessed as mean day of death at 25 mg/kg, po twice daily for 5 days administered 4 hrs before viral challenge; assay type: functional
Summary of the method: (§4)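 Groups of 15 mice (25–30 placebo) were inoculated subcutaneously with PTV. Drug in 0.4% carboxymethylcellulose was given by oral gavage twice daily.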

Punta Toro virus [8] = assay: Antiviral activity against 500 PFU Punta Toro virus Adames infected C57BL/6 mouse assessed as mean viral titer per 0.1 g of liver at 25 mg/kg, po administered 4 hrs before viral challenge measured on day 4 of viral infection; assay type: functional; summary of the method: as §3
Punta Toro virus [9] = assay: Antiviral activity against 500 PFU Punta Toro virus Adames infected C57BL/6 mouse assessed as animals with detectable virus level in liver at 25 mg/kg, po twice daily administered 4 hrs before viral challenge measured on day 4 of viral infection; assay type: functional; summary of the method: as §1
Enterovirus = assay: Antiviral activity against Rhinovirus; assay type: functional, organism-based
Punta Toro virus [10] = assay: Antiviral activity against Punta Toro virus Adames infected Syrian golden hamster assessed as mean viral titer per 0.1 mL of serum at 30 mg/kg, po twice daily administered 4 hrs before viral challenge measured on day 4 of viral infection; assay type: functional
Summary of the method: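 Hamsters received twice-daily oral gavage doses (0.4% CMC) after subcutaneous challenge with 50 PFU. Five per group were killed on day 3 or 4. Liver homogenate or serum was serially diluted onto triplicate LLC-MK2 wells, CPE was read at 6-8 days, and the 50% endpoint was taken. Range was 2.8-9.5 log10 CCID50/0.1 g or 0.1 ml, with undetectable assigned <2.8.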

Pichinde virus [11] = assay: Antiviral activity against Pichinde virus An 4763 assessed as reduction of 1 log10 unit viral titer yields after 7 to 8 days; assay type: functional
Pichinde virus [12] = assay: Antiviral activity against Pichinde virus An 4763 infected Syrian golden hamster assessed as mean viral titer per 0.1 mL of serum at 60 mg/kg, po twice daily for 7 days administered 4 hrs before viral-challenge measured on day 7 of viral infection; assay type: functional
Pichinde virus [13] = assay: Antiviral activity against Pichinde virus An 4763 infected Syrian golden hamster assessed as mean viral titer per 0.1 mL of serum at 30 mg/kg, po twice daily for 7 days administered 4 hrs before viral-challenge measured on day 7 of viral infection; assay type: functional
Pichinde virus [14] = assay: Antiviral activity against Pichinde virus An 4763 infected Syrian golden hamster assessed as animals with detectable virus level in serum at 60 mg/kg, po twice daily for 7 days administered 4 hrs before viral-challenge measured on day 7 of viral infection; assay type: functional
Pichinde virus [15] = assay: Antiviral activity against Pichinde virus An 4763 infected Syrian golden hamster assessed as mean serum ALT levels at 60 mg/kg, po twice daily for 7 days administered 4 hrs before viral-challenge measured on day 7 of viral infection; assay type: functional
Punta Toro virus [16] = assay: Antiviral activity against 500 PFU Punta Toro virus Adames infected C57BL/6 mouse assessed as animals with detectable virus level in serum at 200 mg/kg, po twice daily administered 4 hrs before viral challenge measured on day 4 of viral infection; assay type: functional; summary of the method: as §1
Punta Toro virus [17] = assay: Antiviral activity against 500 PFU Punta Toro virus Adames infected C57BL/6 mouse assessed as animals with detectable virus level in serum at 50 mg/kg, po twice daily administered 4 hrs before viral challenge measured on day 4 of viral infection; assay type: functional; summary of the method: as §1
Punta Toro virus [18] = assay: Antiviral activity against 500 PFU Punta Toro virus Adames infected C57BL/6 mouse assessed as inhibition of liver damage at 200 mg/kg, po twice daily administered 4 hrs before viral challenge measured on day 4 of viral infection; assay type: functional, organism-based; set-up: dose 200 mg/kg
Summary of the method: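 Mice were infected with PTV subcutaneously and dosed by oral gavage twice daily (0.4% CMC vehicle). Five animals per group (10 placebo) were sacrificed on day 3 or 4. Livers were scored 0–4 for hepatic icterus, where 0 is normal and 4 is maximal yellow coloration.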

Punta Toro virus [19] = assay: Antiviral activity against 500 PFU Punta Toro virus Adames infected C57BL/6 mouse assessed as mean day of death at 5 mg/kg, po twice daily for 5 days administered 4 hrs before viral challenge; assay type: functional; summary of the method: as §4
Punta Toro virus [20] = assay: Antiviral activity against 500 PFU Punta Toro virus Adames infected C57BL/6 mouse assessed as mean viral titer per 0.1 g of liver at 30 mg/kg, po twice daily administered 4 hrs before viral challenge measured on day 3 of viral infection; assay type: functional; summary of the method: as §3
Punta Toro virus [21] = assay: Antiviral activity against 500 PFU Punta Toro virus Adames infected C57BL/6 mouse assessed as mean viral titer per 0.1 g of liver at 10 mg/kg, po twice daily administered 4 hrs before viral challenge measured on day 3 of viral infection; assay type: functional; summary of the method: as §3

NC(=O)c1nc(F)cnc1O [FAVIPIRAVIR]
Activity (Punta Toro virus [1]): 100% | Activity (Punta Toro virus [2]): 100% | Activity (Punta Toro virus [3]): 2461 IU/L | Activity (Punta Toro virus [4]): 90% | Activity (Punta Toro virus [5]): 20% | Activity (Punta Toro virus [6]): Active | Activity (Punta Toro virus [7]): >21 days | log10CCID50 (Punta Toro virus [8]): <2.8 | Activity (Punta Toro virus [9]): 0% | EC50 (Enterovirus): 146 µM | log10CCID50 (Punta Toro virus [10]): <4.5 | EC90 (Pichinde virus [11]): 19 µM | log10CCID50 (Pichinde virus [12]): <2.8 | log10CCID50 (Pichinde virus [13]): <5.2 | Activity (Pichinde virus [14]): 0% | Activity (Pichinde virus [15]): 23 IU/L | Activity (Punta Toro virus [16]): 0% | Activity (Punta Toro virus [17]): 10% | Activity (Punta Toro virus [18]): Active | Activity (Punta Toro virus [19]): 4.9 days | log10CCID50 (Punta Toro virus [20]): <2.8 | log10CCID50 (Punta Toro virus [21]): <2.8

NC(=O)c1ncn([C@@H]2O[C@H](CO)[C@@H](O)[C@H]2O)n1 [RIBAVIRIN]
Activity (Punta Toro virus [5]): 20% | log10CCID50 (Punta Toro virus [10]): <2.8
